# High-throughput results deposited in PubChem BioAssay by several laboratories.
# PHOSPHO1 inh: blocks human PHOSPHO1 phosphatase activity | inhibition, % at 13.3 µM | recombinant PHOSPHO1, absorbance phosphatase assay | actives 1.1% (n = 290,000) | Q8TCT1; in the data active means inhibition above about 60%
# Target sequence (Q8TCT1 whole entry, looked up): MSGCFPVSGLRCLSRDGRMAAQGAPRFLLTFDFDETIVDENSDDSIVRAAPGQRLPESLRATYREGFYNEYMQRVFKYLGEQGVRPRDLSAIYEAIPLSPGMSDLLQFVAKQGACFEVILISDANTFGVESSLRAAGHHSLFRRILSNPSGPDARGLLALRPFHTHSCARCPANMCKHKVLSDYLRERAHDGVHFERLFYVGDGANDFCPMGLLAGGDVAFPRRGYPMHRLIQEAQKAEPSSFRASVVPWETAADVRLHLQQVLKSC
# KCNQ1 pot: human KCNQ1 channel potentiation or activation; P51787; CHO-K1 KCNQ1, thallium flux FluxOR fluorescence; hits give high values; B-score at 10 µM; actives 0.35% (n = 310,000);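 active means fluorescence ratio B-score, a plate-corrected score, at least three library SD, with initial intensity B-score within 5 SD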
#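 Assay system: CHO-K1 cells stably expressing KCNQ1; Medium: assay buffer with matched DMSO; Also added: K+/Tl+ depolarizing stimulus; Dosing: single dose; Timing: dye 90 min, compound 20 min, room temperature; Measured by: kinetic FluxOR thallium fluorescence, 10-s 1-Hz baseline, 110-s post-stimulus read; Read-out: peak-minus-minimum fluorescence over initial fluorescence, negative-control normalized, B-scored.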
# hERG rescue: shields human hERG channel from block by proarrhythmic agents. Q12809. CHO-hERG, FluxOR thallium flux, dofetilide IC70 present. activation (rescue from dofetilide block), less the hit threshold, % at 10 µM. actives 0.51% (n = 310,000);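 active means activation above the mean of controls blocked by dofetilide plus 5 SD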;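 further: thallium influx through hERG after potassium depolarization seen as dye fluorescence rise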
# KCNK3 block: human KCNK3 channel inhibition, primary screen; CHO-KCNK3 thallium flux, FluxOR fluorescence; hits give low values; O14649; B-score at 10 µM; AID 602410; actives 0.84% (n = 340,000);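 active means B-score under library mean minus 4 SD, starting fluorescence ratio at most library mean plus 5 SD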;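 further: more negative B-score means stronger inhibition of thallium flux through KCNK3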
# KCNQ1 inh: inhibitors of human KCNQ1 potassium channel; actives 1.3% (n = 310,000); P51787; B-score at 10 µM; CHO-K1 KCNQ1, FluxOR thallium flux fluorescence; hits give high values;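 active means compounds whose thallium flux B-score, printed positive for inhibition, exceeds three library SD while starting fluorescence stays within three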;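 further: channel opened by potassium depolarization with thallium stimulus after 20 min compound exposure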
# KCNK9 inh: inhibitors of human KCNK9 two-pore domain potassium channel. HEK293 KCNK9, FluxOR thallium flux fluorescence; hits give low values. Q9NPC2. actives 1.2% (n = 310,000). B-score at 10 µM. AID 488922;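 active means ratio B-score over 3 SD below the library mean, with starting fluorescence within 5 SD of its mean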;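 further: negative B-score means less thallium flux so channel inhibition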
# Numbers without * were called inactive; i = inactive; nt = no result shown. In the library only some 4% were active in any assay of this set; here they are far more common.
SMILES,PHOSPHO1 inh,KCNQ1 pot,hERG rescue,KCNK3 block,KCNQ1 inh,KCNK9 inh
Cc1cccc(N2CCN(C(=O)c3ccc4ccccc4c3)CC2C)c1 (centres undefined),nt,nt,nt,i,nt,nt
CCn1cc(Br)c(C(=O)Nc2ccccc2C(=O)OC)n1,6,i,-10,i,i,-6.6*
CN1CCN(C(=O)Nc2ccccc2)CC1,63*,i,-7,i,i,i
COc1ccccc1N1CCN(C(=O)CSc2ncccc2-c2nc3ccccc3[nH]2)CC1,98*,i,-16,i,i,i
COc1ccc(C(C(=O)NCc2ccccc2)N(C(=O)c2snc(C(N)=O)c2N)c2ccccc2OC)cc1OC (centres undefined),31,i,-16,i,i,i
Cc1ccc2nc(NC(=O)c3cccs3)sc2c1,-6,nt,nt,i,nt,nt
N#Cc1ccccc1Sc1ccccc1C(=O)Nc1ccc2ccccc2c1,6,i,-13,i,i,i
COC(=O)C1CCN(C(=O)COC(=O)C2CCN(S(=O)(=O)c3ccc(C)c(C)c3)CC2)CC1,nt,i,-14,i,i,i
Cc1cc(C)n(-c2nc(NCCO)c3c4c(sc3n2)CCCC4)n1,81*,i,-12,i,i,i
CCOC(=O)N1CCN(C(=O)CSc2ccc(-c3ccc(OC)cc3)nn2)CC1,68*,i,-28,i,i,i
O=C1N=C(N2CCC(Cc3ccccc3)CC2)S/C1=C/c1cn[nH]c1-c1ccccc1,20,i,-8,i,9*,i
COC(=O)c1ccc(COc2ccccc2OC)o1,22,i,-5,i,i,i
CCOC(=O)CCCNC(=O)CSc1nc2ccc(OCC)cc2[nH]1,-2,i,7.2*,i,i,i
Cc1c(Cl)cccc1NC(=S)NNc1ncc(C(F)(F)F)cc1Cl,3,i,-11,i,i,i
O=C(O)CN1C(=O)/C(=C\c2cc(Br)ccc2OCc2ccc(Cl)cc2Cl)SC1=S,nt,i,-13,i,i,i
CCCNC(=O)C1(CC2CC(c3ccccc3)=NO2)CCN(C(=O)C2CCCC2)CC1 (centres undefined),nt,nt,nt,i,nt,nt
C/C(=N\NC(=S)NCc1ccccc1)c1ccccc1,-2,i,-10,i,i,i
CC1CCN(c2c(NCc3ccc(C(=O)NCCc4ccc(Cl)cc4)cc3)c(=O)c2=O)CC1,21,i,-13,i,i,i
O=C(c1ccccc1)N1CCCC(C(=O)N2CCc3ccccc3C2)C1 (centres undefined),7,i,-8,i,i,i
CN1CCN(c2ccc(NC(=O)c3ccc(Cl)cc3)cn2)CC1,16,i,7.8*,i,i,i
CCn1c(-c2ccccc2)c[nH]c1=S,98*,i,-9,i,i,i
COc1ccc(C(=O)NC2CCCc3c2cnn3-c2cccc(C)c2C)o1 (centres undefined),64*,i,-19,i,i,i
CCCCc1n[nH]c(=S)n1Cc1ccc(Cl)cc1,-23,i,-4,i,i,-10*
COc1ccc(NC(C)C(=O)Nc2ccc(C#N)cc2)cc1Cl (centres undefined),11,i,-12,i,i,i
CC1CCN(S(=O)(=O)c2ccc(C(=O)Nc3nnc(-c4ccccn4)o3)cc2)CC1,71*,i,-13,i,i,i
SMILES,PHOSPHO1 inh,KCNQ1 pot,hERG rescue,KCNK3 block,KCNQ1 inh,KCNK9 inh
Cc1cc(C)c2oc(C(=O)N3CCN(Cc4ccccc4)CC3)cc(=O)c2c1,20,i,-1,i,i,i
CCN(C[C@H]1N[C@@](C)(C(=O)OC)[C@H]2C(=O)N(C)C(=O)[C@@H]12)C(=O)Nc1ccc(OC)cc1,nt,nt,nt,i,nt,nt
N#Cc1ccc[n+](CC(=O)c2ccc(Cl)cc2)c1,nt,i,-10,i,i,i
O=C(NCCc1ccccc1)c1nc(CS(=O)(=O)c2ccc(Cl)cc2)no1,-6,i,-6,i,i,i
C=CCSc1nc(C)c(CC(=O)OCCCC)c(=O)[nH]1,-6,i,-8,i,i,i
CCCC(=O)NC(=S)Nc1cccc(Cl)c1N1CCCC1,11,i,-4,i,i,i
CCCCCCCCCS(=O)(=O)N/N=C/c1cccc([N+](=O)[O-])c1,-20,i,-10,i,8*,i
O=C1C(Cc2ccccc2)Nc2ncnc(N3CCc4ccccc4C3)c2N1Cc1ccc(Br)cc1 (centres undefined),nt,i,-13,nt,i,-7.7*
Clc1ccc(Nc2ccc(Cl)nn2)cc1,12,i,5.9*,i,i,i
O=C(CCn1c(=O)oc2ccccc21)N1CCCCCC1,9,i,-14,i,i,i
Cc1ccc(OCCC(=O)NNC(=O)c2ccccc2F)cc1,nt,nt,nt,i,nt,nt
CCCCn1c(NCc2ccccc2NS(=O)(=O)c2ccc(C)cc2)nc2ccccc21,14,i,-2,i,7*,-7.1*
Cc1ccc(NC(=O)c2ccccc2NS(=O)(=O)c2ccc(Cl)s2)cc1,-6,i,-13,i,i,-7.5*
CCOc1ccc(-c2cc(C(=O)OC)[nH]n2)cc1,28,i,9.4*,i,i,i
O=C(NCCc1ccccc1)C1CCN(Cc2ccccc2F)CC1,1,i,-3,i,i,i
O=C(Nc1nc(-c2cccs2)cs1)c1cccc(S(=O)(=O)N2CCCCC2)c1,-3,i,-10,i,i,-6.6*
CCCCC(=O)Nc1sc(C(=O)N(CC)CC)c(C)c1C(=O)OC,-18,i,-12,i,i,i
Cc1ccccc1NC(=O)COC(=O)c1ccc(S(C)(=O)=O)c([N+](=O)[O-])c1,60*,i,-15,i,i,i
Cc1ccc(-n2c(C)cc(/C=c3/sc4nc5ccccc5n4c3=O)c2C)cc1,62*,i,-5,nt,i,i
Cc1ccc(C2(CCNCc3ccc(N(C)C)cc3)CCOC(C(C)C)C2)cc1 (centres undefined),64*,i,-18,i,i,i
N#C/C(=N\Nc1cccc([N+](=O)[O-])c1)C(=O)c1ccc(Br)cc1,42,i,-24,i,8*,i
CC(=O)C1=C(c2ccccc2)OC(N)=C(C#N)C1c1ccccc1C (centres undefined),2,i,-8,i,i,i
